Results: ChEMBL document CHEMBL3632503, “Antiproliferative and antiplasmodial compounds from selected Streptomyces species” (Bioorg Med Chem Lett, 2015)

Key:
Plasmodium falciparum = experiment: Antiplasmodial activity against Plasmodium falciparum Dd2 assessed as growth inhibition after 72 hrs by SYBR Green I dye based assay; assay type: functional, organism-based; settings: Dd2, 72 h
Summary of the method: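 Ring-stage parasite cultures at 1% hematocrit and 1% parasitemia, grown 72 h at 37 °C with increasing drug concentrations under 5.05% CO2/4.93% O2/90.2% N2. Viability read by DNA quantitation with SYBR Green I in lysis buffer (0.4 µL dye per mL lysis buffer). IC50 from nonlinear regression curve fitting.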

A2780 = experiment: Antiproliferative activity against human A2780 cells after […] by Alamar Blue assay; assay type: functional, cell-based
A2058 [1] = experiment: Antiproliferative activity against human A2058 cells after 96 hrs by CellTitre-Glo luminescent assay; assay type: functional, cell-based; settings: A2058, 96 h
[2] = Antiproliferative activity against human H522-T1 cells after 96 hrs by CellTitre-Glo luminescent assay; assay type: functional, cell-based; settings: H522-T1, 96 h
A2058 [3] = experiment: Selectivity ratio of IC50 for human A2780 cells to IC50 for human A2058 cells; assay type: functional

SMILES | IC50 (Plasmodium falciparum) [nM] | IC50 (A2780) [nM] | IC50 (A2058 [1]) [nM] | IC50 [2] [nM] | Ratio IC50 (A2058 [3])
Cn1c(=O)/c(=C/c2ccccc2)[nH]c(=O)/c1=C/c1ccccc1 | 6570 | – | – | – | –
C[C@@H]1C[C@H]2CC[C@H](O2)[C@H](C)C(=O)O[C@@H](C)C[C@@H]2CC[C@@H](O2)[C@@H](C)C(=O)O[C@H](C)C[C@H]2CC[C@@H](O2)[C@H](C)C(=O)O[C@@H](C)C[C@@H]2CC[C@@H](O2)[C@@H](C)C(=O)O1 [NONACTIN] | – | 160 | 260 | 190 | –
CC[C@H]1C[C@@H]2CC[C@@H](O2)[C@@H](C)C(=O)O[C@H](C)C[C@H]2CC[C@H](O2)[C@H](C)C(=O)O[C@@H](C)C[C@@H]2CC[C@@H](O2)[C@@H](C)C(=O)O[C@H](C)C[C@H]2CC[C@H](O2)[C@H](C)C(=O)O1 [MONACTIN] | – | 130 | 20 | 10 | 6.5
C=C1NC(=O)[C@H]([C@H](C)OC)N(C)C1=O | 50000 | – | – | – | –
CC[C@H]1C[C@@H]2CC[C@@H](O2)[C@@H](C)C(=O)O[C@H](C)C[C@H]2CC[C@H](O2)[C@H](C)C(=O)O[C@@H](CC)C[C@@H]2CC[C@@H](O2)[C@@H](C)C(=O)O[C@H](C)C[C@H]2CC[C@H](O2)[C@H](C)C(=O)O1 [DINACTIN] | – | 260 | 20 | 10 | 13
